# OX1R antag-1: antagonists of human orexin 1 receptor (OX1R). O43613. OX1R-expressing cells, FRET antagonist read-out. inhibition, % at 6.6 µM. 330,000 tested, 1.8% active; in the data active = inhibition mostly above about 38%, no sharp cut-off; inactive = mostly below about 40%;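 note: 0% = agonist challenge alone and 100% = reference antagonist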
# CHO parental Ca: counter-screen: ATP calcium response change in parental CHO cells. inhibition, % at 5.6 µM. 330,000 tested, 0.63% active. parental CHO-K1, ATP-induced calcium, Fluo-8 fluorescence;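 active = inhibition above that plate's mean sample inhibition plus 3 SD, cut at about 26% in these data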;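 note: 0% = ATP-challenged DMSO wells and 100% = DMSO wells without ATP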
#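 Assay system: untransfected parental CHO cell line. Also added: ATP agonist challenge. Dosing: one dose, 5.6 µM nominal. Measured by: Fluo-8 fluorescence. Read-out: % inhibition. Benchmarks: ATP wells versus no-ATP DMSO wells. Repeats: no replicates.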
# TAAR1 antag: human TAAR1 antagonism. 360,000 tested, 1.5% active. CHO RD-HGA16 TAAR1, Fluo-8 calcium fluorescence, antagonist. inhibition, % at 3 µM. Q96RJ0;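 active = inhibition above a per-plate cutoff, the mean inhibition of test compounds on that plate plus 3 SD, cut at about 49% in these data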;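 note: 0% = DMSO plus EC80 beta-PEA response and 100% = DMSO alone without agonist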
# Target sequence (Q96RJ0 whole entry, looked up): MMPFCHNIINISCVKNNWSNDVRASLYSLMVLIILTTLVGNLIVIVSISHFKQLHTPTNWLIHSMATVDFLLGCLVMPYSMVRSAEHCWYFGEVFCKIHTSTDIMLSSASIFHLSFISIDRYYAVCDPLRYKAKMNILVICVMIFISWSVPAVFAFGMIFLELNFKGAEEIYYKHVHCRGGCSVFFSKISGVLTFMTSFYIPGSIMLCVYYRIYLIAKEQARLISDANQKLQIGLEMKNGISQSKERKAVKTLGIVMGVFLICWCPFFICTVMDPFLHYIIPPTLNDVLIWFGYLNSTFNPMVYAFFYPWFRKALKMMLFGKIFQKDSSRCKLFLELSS
#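 Assay system: CHO-derived RD-HGA16 cells stably expressing human TAAR1 plus Gα16. Timing: 140 s kinetic read after compound, 140 s after agonist. Technique: kinetic Fluo-8 calcium fluorescence measurement. Measure: % inhibition of agonist calcium response.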
# GPR7 antag: antagonists of human GPR7 (neuropeptides B/W receptor 1). P48145. GPR7-expressing cells, fluorescence antagonist assay. inhibition, % at 4.4 µM. 290,000 tested, 1.1% active; in the data active = inhibition above about 16%, passing the limit was not always enough;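 note: cells stimulated with the agonist NPW; 0% = agonist with vehicle and 100% = vehicle without agonist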
# Target sequence (P48145 whole entry, looked up): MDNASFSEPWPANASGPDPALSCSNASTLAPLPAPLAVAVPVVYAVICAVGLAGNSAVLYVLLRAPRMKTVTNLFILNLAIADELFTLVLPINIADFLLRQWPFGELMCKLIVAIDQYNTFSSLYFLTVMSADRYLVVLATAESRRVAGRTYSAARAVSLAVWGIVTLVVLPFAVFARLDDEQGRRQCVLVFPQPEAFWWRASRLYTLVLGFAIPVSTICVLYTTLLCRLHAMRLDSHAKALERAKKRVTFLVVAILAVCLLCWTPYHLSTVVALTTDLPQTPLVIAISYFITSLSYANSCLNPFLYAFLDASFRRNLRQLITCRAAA
# TAAR1 ag: agonists of human TAAR1; AID 624467; Q96RJ0; 360,000 tested, 0.99% active; CHO RD-HGA16 TAAR1, Fluo-8 calcium fluorescence; vehicle wells 0%, saturating PEA agonist 100%; activation, % at 3 µM;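 active = activation above the mean activation of all test compounds in the run plus 3 SD, cut at about 38% in these data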
#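 System: CHO-derived RD-HGA16 cells with stable Gα16 and human TAAR1. Times: 17-24 h plating, Fluo-8 75 min 37 °C, 30 min RT. Measured by: calcium-sensitive Fluo-8 signal, excitation 470-495, emission 515-575 nm. Read-out basis: % activation relative to PEA EC100 response. Control set: DMSO and PEA EC100. Repeats: no replicates (n 1).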
# OX1R antag-2: human HCRTR1 antagonism; O43613; CHO/OX1R cells, Fluo-8 calcium fluorescence, orexin A; inhibition, % at 5 µM; 330,000 tested, 0.43% active; AID 434989;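 active = inhibition above its plate's threshold, mean inhibition of all tested compounds on the plate plus 3 SD, cut at about 37% in these data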;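 note: 0% = orexin A challenge wells and 100% = SB-334867-A antagonist wells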
# Starred values were filed as active, the others as inactive; . = no result given. Shown are actives, neighbours in structure and some others; about 4.6% of the full set was active somewhere.
SMILES,OX1R antag-1,CHO parental Ca,TAAR1 antag,GPR7 antag,TAAR1 ag,OX1R antag-2
CCOC(=O)C1(Cc2ccccc2)CCN(Cc2cn(CC(=O)OC)c3ccccc23)CC1,7,-3,2,32*,4,-25
COc1cccc(C(=O)NNc2c3ccccc3nc3ccccc23)c1,42*,-7,43,-10,9,-2
COC(=O)c1cc2c(c3c4cc(F)ccc4n(S(=O)(=O)c4cccc(C)c4)c13)C(=O)N(Cc1ccc(C(F)(F)F)cc1)C2,.,.,-41,.,-1,.
Cc1cc(C)c(N=C2CCCN2Cc2ccccc2)c(C#N)c1,29,40*,2,5,12,8
COc1cc(/C=N/NC(=O)c2cccc(NC(=O)c3ccccc3C)c2)ccc1O,11,-5,61*,6,15,-1
CCCc1c(-c2ccc(Cl)cc2)ncn1Cc1cccc(-c2ccccc2)c1,.,.,-24,.,2,.
CC(C)(CO)NCc1cc(Br)ccc1OCc1ccccc1,16,-14,-16,0,1,-13
O=C(Nc1cccc(O)c1)c1ccc(NC(=O)c2cccs2)cc1,44,-5,52*,-5,8,2
Cc1ccc(-c2nc3cc(N)ccc3o2)c(C)c1,29,-14,-11,-6,11,-13
O=CN/N=C/c1c(O)ccc2ccccc12,20,-2,-18,-7,3,-12
COc1ccc(NC(=O)Cc2ccc(-c3ccccc3)cc2)cn1,19,69*,5,22,1,10
O=Cc1c(Cl)nc2ccccn12,14,-4,-4,-7,8,-12
CCOc1cc(NC(=S)NCCOC)c(OCC)cc1NC(=O)c1cccs1,18,-18,-5,-7,10,-24
COc1cc(CCC(=O)Nc2ccc(C)c(S(=O)(=O)N3CCCCCC3)c2)cc(OC)c1OC,15,-8,50*,.,15,25
N#C/C(=C/c1ccc(Sc2nc3ccccc3[nH]2)o1)c1ccccc1F,53*,-6,31,-10,7,18
O=C(CCCN1C(=O)NC2(CCCC2)C1=O)Nc1ccc(Cl)c(S(=O)(=O)N2CCOCC2)c1,.,.,-7,.,1,.
COc1ccc(S(=O)(=O)N(C(=O)c2ccco2)c2cc3sc(=O)oc3c3ccccc23)cc1,2,66*,17,-11,3,60*
CCN(C(=O)COC(=O)c1ccc(-n2c(C)ccc2C)cc1)c1c(N)n(Cc2ccccc2)c(=O)[nH]c1=O,.,.,7,.,0,.
O=C(O)c1ccc(-c2nc(-c3ccccc3)cs2)cc1,13,0,10,-1,0,-6
O=C(Nc1ccn(Cc2ccccc2F)n1)c1ccc(COc2ccccc2Cl)cc1,29,13,55*,-7,9,19
O=C(Nc1ccc(-c2nc3ccccc3s2)cc1)C1=COCCO1,8,3,-18,0,1,2
CCOC(=O)CN1C(=O)S/C(=C/c2ccc3c(c2)n(C)c(=O)n3C)C1=O,8,-6,-4,-6,1,-21
CCOc1cc(OCC)cc(C(=O)N2CCC[C@@H]2C(=O)N2CCC[C@H]2C(=O)NCc2ccncc2)c1,.,.,-20,.,11,.
CC(C(=O)NC1CCCC1)N(C(=O)Cn1nnc(-c2ccc(F)cc2)n1)c1ccccc1F (stereo unspecified),20,-28,52*,-14,19,-16
CCc1ccc(-c2nc(CN3CCC(C(=O)N4CCN(c5ccccc5)CC4)CC3)c(C)o2)cc1,6,2,-3,23*,28,-8
SMILES,OX1R antag-1,CHO parental Ca,TAAR1 antag,GPR7 antag,TAAR1 ag,OX1R antag-2
N=c1c(C(=O)NC2CCCC2)cc2c(=O)n3ccccc3nc2n1CCCN1CCOCC1,45*,-1,-3,-2,-1,-14
CCCCNC(=O)C[C@H]1C[C@@]2(C(=O)OC)C(=C[C@H](C3CCCC3)O[C@@H]2C)N(Cc2ccccc2)C1=O,.,.,-37,.,0,.
COc1cccc(OCCn2cc(/C=N/NC(=O)c3ccncc3)c3ccccc32)c1,13,-4,21,13,10,0
FC(F)(F)c1ccccc1Cc1c(-c2ccco2)nc2c3ccccc3ccn12,.,.,-23,.,5,.
N#CC(C#N)=C1C=CC=CN1/C(=C\c1ccco1)C(=O)c1ccc(Cl)cc1,88*,90*,27,10,8,62*
CCN(CC)Cc1c(O)ccc2c(-c3ccccc3)cc(=O)oc12,61*,-16,-10,-2,11,-29
CC(=O)N1CCC(N(CCCOC(C)C)S(=O)(=O)c2ccc([N+](=O)[O-])cc2)CC1,46*,-8,-20,-7,-1,-36
O=C(NC(=S)NNC(=O)c1ccccc1O)c1ccc([N+](=O)[O-])cc1,17,-1,21,-8,44*,-15
COc1ccc(S(=O)(=O)/N=C2\C=C(Nc3ccc(O)cc3)C(=O)c3ccccc32)cc1,28,-23,51*,-28,1,0
COC(=O)c1nn(-c2ccc(-c3ccccc3)cc2)cc1O,24,2,52*,2,3,16
Cc1ccc(C(=O)N/C(=C\c2ccc(-c3ccc(Cl)cc3)o2)C(=O)NCCCN(C)C)cc1,16,-17,3,27*,10,-20
Cc1ccc(F)cc1NC(=O)COC(=O)COc1ccc(C#N)cc1,26,-1,-17,.,6,-8
Fc1ccc(C(c2nnnn2Cc2ccccc2)N2CCSCC2)cc1 (stereo unspecified),10,-9,9,-4,6,-27
O=C(CSc1nnc2ccccn12)NC(=O)c1cccc([N+](=O)[O-])c1,43*,0,1,.,2,-13
COc1ccc(N2CCn3c2nc2c3c(=O)n(CCCc3ccccc3)c(=O)n2C)c(OC)c1,12,55*,46,-8,10,3
COc1cc(-c2noc(-c3cccs3)n2)cc(OC)c1OC,48*,-24,10,-7,6,-13
O=C(NCc1cccs1)C1C(=O)Nc2ccccc2C(=O)N1Cc1ccccc1 (stereo unspecified),.,.,-22,.,3,.
C=CCC[C@H](Cc1ccc(F)cc1)C(=O)OC[C@@H](Cc1c[nH]c2ccccc12)NC(=O)[C@@H](CC=C)CC(=O)N(CCO)Cc1ccccc1,12,-4,51*,.,6,10
Cc1cc(C)c(S(=O)(=O)N2CCN(C(=O)c3cc(=O)[nH]c4ccccc34)CC2)c(C)c1,2,-18,52*,.,43*,-19
CCCN(CC(=O)Nc1ccccc1OC)C(=O)c1ccc(S(=O)(=O)Nc2ccccc2OC)cc1,.,.,19,.,7,.
Cc1ccc2cc(C(c3nnnn3C3CCCC3)N3CCN(c4ccc(F)cc4)CC3)c(=O)[nH]c2c1 (stereo unspecified),10,-26,-3,4,8,-21
O=C(COC(=O)c1ccc2ccccc2c1O)NCc1ccccc1,12,-14,3,.,-1,-28
COc1ccc(NC(=O)c2ccc3c(=O)n(-c4ccc(OC)cc4OC)c(=S)[nH]c3c2)c(OC)c1,9,5,33,4,20,-1
CS(=O)(=O)NCCSc1nnnn1-c1ccccc1,6,-2,6,18*,7,9
Cc1ccc2nc3c(cc(C(=O)NC4CCCC4)c(=N)n3CCCn3ccnc3)c(=O)n2c1,84*,-7,.,-11,.,-1

# Screening data deposited in PubChem by The Scripps Research Institute Molecular Screening Center.
